In ChEMBL document CHEMBL1145760, “Design, synthesis and biological evaluation of benzimidazole/benzothiazole and benzoxazole derivatives as cyclooxygenase inhibitors” (Bioorg Med Chem Lett, 2003):

What was measured:
[1] = biological target: T1, Prostaglandin G/H synthase 1 (Homo sapiens, UniProt P23219); experiment: Ratio for inhibition of COX-1 to that of COX-2
[2] = biological target: T2, Prostaglandin G/H synthase 2 (Homo sapiens, UniProt P35354); experiment: Inhibitory activity against Prostaglandin G/H synthase 2 in human whole blood assay as LPS induced PGE-2 generation.; format: tissue-based
T2 sequence (P35354 whole entry): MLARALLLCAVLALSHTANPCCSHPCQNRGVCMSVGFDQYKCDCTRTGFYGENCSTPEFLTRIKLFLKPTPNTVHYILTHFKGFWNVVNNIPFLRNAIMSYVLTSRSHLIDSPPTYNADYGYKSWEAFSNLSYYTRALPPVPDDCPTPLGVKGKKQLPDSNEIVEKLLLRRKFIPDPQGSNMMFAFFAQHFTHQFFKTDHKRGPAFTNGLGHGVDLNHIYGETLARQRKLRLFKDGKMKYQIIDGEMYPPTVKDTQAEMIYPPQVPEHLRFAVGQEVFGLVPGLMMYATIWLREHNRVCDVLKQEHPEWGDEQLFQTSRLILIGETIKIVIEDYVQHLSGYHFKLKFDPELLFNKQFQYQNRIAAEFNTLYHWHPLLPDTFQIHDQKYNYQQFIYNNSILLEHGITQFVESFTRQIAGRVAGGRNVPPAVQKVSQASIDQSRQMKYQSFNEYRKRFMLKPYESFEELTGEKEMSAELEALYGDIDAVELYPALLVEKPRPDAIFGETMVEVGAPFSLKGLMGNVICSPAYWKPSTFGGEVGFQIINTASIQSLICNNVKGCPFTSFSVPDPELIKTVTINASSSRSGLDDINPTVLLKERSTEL

[3] = biological target: T1, Prostaglandin G/H synthase 1; experiment: Inhibitory activity against Prostaglandin G/H synthase 1 in human whole blood assay as TXB2 generation; format: tissue-based
How it was run: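 COX-1 activity measured in human whole blood by TXB2 generation. IC50 values were estimated by nonlinear regression of dose–response curves and are the average of three determinations.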

T1 sequence (P23219 whole entry): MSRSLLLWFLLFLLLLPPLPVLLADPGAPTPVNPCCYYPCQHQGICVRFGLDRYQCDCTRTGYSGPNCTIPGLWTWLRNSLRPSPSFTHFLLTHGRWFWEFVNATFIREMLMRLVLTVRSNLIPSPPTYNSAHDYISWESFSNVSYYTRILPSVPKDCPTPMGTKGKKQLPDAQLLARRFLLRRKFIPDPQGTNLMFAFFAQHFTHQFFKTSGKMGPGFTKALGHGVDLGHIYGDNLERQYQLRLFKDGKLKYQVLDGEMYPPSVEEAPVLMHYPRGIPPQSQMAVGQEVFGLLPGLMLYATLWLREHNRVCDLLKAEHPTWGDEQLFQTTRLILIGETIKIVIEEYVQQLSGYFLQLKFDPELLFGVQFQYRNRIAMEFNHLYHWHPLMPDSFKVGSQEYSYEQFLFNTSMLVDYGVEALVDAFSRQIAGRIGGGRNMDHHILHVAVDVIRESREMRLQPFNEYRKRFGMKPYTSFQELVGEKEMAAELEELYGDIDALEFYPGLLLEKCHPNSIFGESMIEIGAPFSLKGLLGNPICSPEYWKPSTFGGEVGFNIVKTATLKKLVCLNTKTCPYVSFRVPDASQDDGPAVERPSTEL

| SMILES | Ratio [1] | IC50 [2] | IC50 [3] |
| --- | --- | --- | --- |
| CCCCCCCCCCCCCCCc1cccc(OCC)c1CSc1nc2cc([N+](=O)[O-])ccc2[nH]1 | > 130 | – | – |
| CCCCCCCCCCCCCCCc1cccc(OC)c1CSc1nc2cc([N+](=O)[O-])ccc2[nH]1 | > 220 | – | – |
| CCCCCCCCCCCCCCCc1cccc(OCC)c1CSc1nc2ccc(OC)cc2[nH]1 | – | 6.25 µM | > 500 µM |
| CCCCCCCCCCCCCCCc1cccc(OC)c1CSc1nc2ccccc2[nH]1 | – | > 10 µM | – |
| CCCCCCCCCCCCCCCc1cccc(OCC)c1CSc1nc2cc(OC)ccc2[nH]1 | > 80 | – | – |
| CCCCCCCCCCCCCCCc1cccc(OCC)c1CSc1nc2ccc(C)cc2[nH]1 | – | > 10 µM | – |
| CCCCCCCCCCCCCCCc1cccc(OC)c1CSc1nc2cc(OC)ccc2[nH]1 | – | > 10 µM | – |
| CCCCCCCCCCCCCCCc1cccc(OC)c1CSc1nc2ccccc2o1 | > 220 | 2.77 µM | > 500 µM |
| CCCCCCCCCCCCCCCc1cccc(OCC)c1CSc1nc2ccc(OC(F)F)cc2[nH]1 | – | > 10 µM | – |
| CCCCCCCCCCCCCCCc1cccc(O)c1CSc1nc2cc(OC)ccc2[nH]1 | 384 | 1 µM | 384 µM |
| CCCCCCCCCCCCCCCc1cccc(OCC)c1CSc1nc2ccccc2[nH]1 | > 340 | 1.47 µM | > 500 µM |
| CCCCCCCCCCCCCCCc1cccc(OCC)c1CSc1nc2ccc([N+](=O)[O-])cc2[nH]1 | – | 3.84 µM | > 500 µM |
| CCCCCCCCCCCCCCCc1cccc(OC)c1CSc1nc2ccccc2s1 | > 470 | 1.06 µM | > 500 µM |
| CCCCCCCCCCCCCCCc1cccc(OC)c1CSc1nc2ccc([N+](=O)[O-])cc2[nH]1 | – | 2.27 µM | > 500 µM |
| CCCCCCCCCCCCCCCc1cccc(OC)c1CSc1nc2cc(OC(F)F)ccc2[nH]1 | – | > 10 µM | – |
| CCCCCCCCCCCCCCCc1cccc(OC)c1CSc1nc2cc(C)ccc2[nH]1 | > 190 | 2.63 µM | > 500 µM |
| CCCCCCCCCCCCCCCc1cccc(OCC)c1CSc1nc2ccccc2o1 | – | > 10 µM | – |
| CCCCCCCCCCCCCCCc1cccc(OCC)c1CSc1nc2ccccc2s1 | – | > 10 µM | – |
